Drawing on ChEMBL document CHEMBL1158417, “Phosphonate analogues of cyclopropavir phosphates and their E-isomers. Synthesis and antiviral activity” (Bioorg Med Chem, 2009), this text covers EC50 and CC50 for seven compounds.

Data set [1] has as its system Human alphaherpesvirus 2. Kind of data set: Antiviral activity against Herpes simplex virus type 2 in HFF assessed as inhibition of virus-induced cytopathic effect. Format: functional, organism-based. The method, boiled down:
(§1)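 HSV-1 and HSV-2 tested in HFF cultures by inhibition of virus-induced cytopathic effect (CPE); cytotoxicity measured by neutral red uptake.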
(In general: Protection from cytopathic effect is a common read-out in antiviral testing.)

Data set [2] concerns Human betaherpesvirus 5. The data set can be described thus: Antiviral activity against Human cytomegalovirus Towne in HFF by plaque reduction assay. As to conditions: Human betaherpesvirus 5, Towne. Format: functional, organism-based. The method, boiled down:
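HCMV Towne or AD169 grown in human foreskin fibroblast (HFF) cultures; plaque reduction read-out for EC50; cytotoxicity judged visually in HFF cells not infected by virus.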

Data set [3] deals with Human betaherpesvirus 5. Kind of data set: Antiviral activity against Human cytomegalovirus AD169 in HFF by cytopathic effect (CPE) inhibition assay. Conditions: Human betaherpesvirus 5, AD169.
Data set [4] has as its system Human alphaherpesvirus 1. The data set can be described thus: Antiviral activity against Herpes simplex virus type 1 in african green monkey BSC1 cells by plaque reduction assay. The format is functional, organism-based. Conditions: Human alphaherpesvirus 1, BSC-1. The method, boiled down: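 HSV-1 plaque reduction in BSC-1 cells; cytotoxicity determined in replicating KB cells.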
In general terms: Plaque reduction counts the foci of infection that form in a cell layer.

Data set [5] has as its system HFF. The data set can be described thus: (§2) Cytotoxicity against HFF by neutral red uptake assay. The format is cell-based. As to conditions: human, hff. The method, boiled down: (§3)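 HFF cultures; cytotoxicity determined by neutral red uptake.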
The test system of data set [6] is Human alphaherpesvirus 3. The data set can be described thus: Antiviral activity against Varicella zoster virus in HFF assessed as inhibition of virus-induced cytopathic effect. Format: functional, organism-based. The essentials: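 VZV in HFF culture; antiviral activity read by cytopathic effect (CPE) inhibition assay.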
Data set [7] can be described thus: Cytotoxicity against human Akata cells. The format is cell-based.
Data set [8] has as its system Murid betaherpesvirus 1. The data set can be described thus: Antiviral activity against Murine cytomegalovirus in MEF by plaque reduction assay. Format: functional, organism-based. The method, boiled down: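 Murine CMV titrated by plaque reduction in mouse embryonic fibroblasts (MEF); EC50 from plaque counts.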
Data set [9] deals with Human betaherpesvirus 5. Kind of data set: Antiviral activity against cyclopropavir-resistant Human cytomegalovirus 2696r expressing most of UL97 phosphotransferase sequence deleted mutant by plaque reduction assay. Conditions: Human betaherpesvirus 5, 2696r. The format is functional, organism-based. The essentials: (§4)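 Plaque reduction with HCMV Towne background strains: wild-type, 2696r (most of UL97 deleted) and E8 (two UL97 point mutations); four drug concentrations, each in duplicate; EC50 read from plaque counts.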

For data set [10], the system named is MEF. Kind of data set: (§5) Cytotoxicity against MEF. As to conditions: mouse, mef. Format: cell-based.
Data set [11] relates to HFF. The data set can be described thus: (§6) Cytotoxicity against HFF by visual cytotoxicity assay. As to conditions: human, hff. Format: cell-based. The method, boiled down: (§7)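 Uninfected HFF cultures scored by visual inspection for cytotoxicity in cells unaffected by virus.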
Data set [12] concerns Human gammaherpesvirus 4. Kind of data set: Antiviral activity against Epstein-Barr virus in human Akata cells by DNA hybridization assay. The format is functional, organism-based. As to conditions: human gammaherpesvirus 4, Akata. The essentials: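 EBV replication measured by DNA hybridization assay in Akata cells.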
In data set [13] the test system is Human alphaherpesvirus 1. The data set can be described thus: Antiviral activity against Herpes simplex virus type 1 in HFF assessed as inhibition of virus-induced cytopathic effect. Format: functional, organism-based. The method, boiled down: as §1
In data set [14] the test system is Human betaherpesvirus 5. Kind of data set: Antiviral activity against Human cytomegalovirus Towne expressing wild type UL97 phosphotransferase by plaque reduction assay. Format: functional, organism-based. Conditions: Human betaherpesvirus 5, Towne. The method, boiled down:
as §4

Data set [15] relates to Human betaherpesvirus 5. Kind of data set: Antiviral activity against drug-resistant Human cytomegalovirus E8 isolate expressing UL97 phosphotransferase with two point mutation in UL97 gene by plaque reduction assay. The format is functional, organism-based. As to conditions: Human betaherpesvirus 5, E8. The essentials:
as §4

Data set [16] relates to KB. Kind of data set: (§8) Cytotoxicity against human replicating KB cells. Format: cell-based. As to conditions: kb. The method, boiled down: (§9)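 Cytotoxicity measured in replicating KB cells, run alongside HSV-1 assays in BSC-1 cells.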
In data set [17] the test system is Human alphaherpesvirus 1. The data set can be described thus: Antiviral activity against Herpes simplex virus type 1 in african green monkey BSC1 cells by ELISA. Conditions: Human alphaherpesvirus 1, BSC-1. Format: functional, organism-based. The essentials:
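HSV-1 in BSC-1 cells, viral antigen measured by ELISA; cytotoxicity determined in replicating KB cells.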

A short description of data set [18]: as §2. Conditions: human, HFF cells. Format: cell-based. The essentials: as §3
A short description of data set [19]: as §5. The format is cell-based. As to conditions: mouse, MEF cells.
A short description of data set [20]: as §6. Format: cell-based. Conditions: human, HFF cells. The method, boiled down: as §7
The nature of data set [21]: as §8. Format: cell-based. Conditions: KB cells. The method, boiled down:
as §9

The test system of data set [22] is Human betaherpesvirus 5. The data set can be described thus: Antiviral activity against Human cytomegalovirus AD169 in HFF by cytopathic effect assay. The format is functional, organism-based. Conditions: Human betaherpesvirus 5, AD169. The essentials: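 HCMV strain AD169 grown in human foreskin fibroblast (HFF) cultures; antiviral effect read as inhibition of virus-induced cytopathic effect (CPE).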

In data set [23] the test system is Human gammaherpesvirus 4. The data set can be described thus: Antiviral activity against Epstein-Barr virus in human H1 cells by DNA hybridization assay. The format is functional, organism-based. Conditions: human gammaherpesvirus 4, H1.
A short description of data set [24]: Cytotoxicity against human CEM cells. The format is cell-based. As to conditions: CCRF-CEM cells.
Data set [25] in a line: Cytotoxicity against human Daudi cells. Format: cell-based.
Data set [26] deals with Human alphaherpesvirus 3. The data set can be described thus: Antiviral activity against Varicella zoster virus in HFF by plaque reduction assay. The format is functional, organism-based. The essentials:
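VZV in HFF culture; antiviral activity measured by plaque reduction assay.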

Some results are limits rather than exact numbers.

For the compound `Nc1nc2c(ncn2/C=C2/CC23CCP(=O)(O)OC3)c(=O)[nH]1` (centres undefined), the concentration for a half-maximal effect (EC50) – broadly, the concentration giving half of the maximal effect – was over 300 µM in data set [1]; 2400 nM in [2]; 11.6 µM in data set [3]; 40 µM in data set [4]; over 300 µM in data set [6]; 400 nM in [8]. In addition, the EC50 in [9] was 3000 nM; in [12] it was over 100 µM; in [13], over 300 µM; in [14], 4 µM; in data set [15], 4 µM. The CC50 (in general, the concentration giving 50% cytotoxicity) in [5] was over 300 µM; in [7] (akata) it was over 100 µM; in data set [10] it was over 100 µM; in [11] it was over 100 µM; in data set [16], over 100 µM.

Turning to `Nc1nc2c(ncn2/C=C2\CC23CCP(=O)(O)OC3)c(=O)[nH]1` (centres undefined), the EC50 was over 100000 nM in data set [2], over 300 µM in data set [3], 100 µM in data set [4] and over 100 µM in data set [12].

With `Nc1nc2c(ncn2/C=C2/CC2(CO)CO)c(=O)[nH]1` [FILOCICLOVIR], the EC50 in data set [1] was over 380 µM; in data set [2] it was 460 nM; in [17], over 100 µM; in data set [6], over 380 µM; in data set [8], 270 nM; in data set [9] it was 28000 nM. In addition, the EC50 in [13] is over 380 µM; in data set [14] it was 0.6 µM; in [15], 8 µM. In addition, the cytotoxic concentration (CC50) in [18] was over 380 µM; in data set [7] (Akata cells), 46 µM; in [19], over 380 µM; in data set [20], over 100 µM; in data set [21] it was over 100 µM.

Turning to `Nc1nc2c(ncn2/C=C2\CC2(CO)CCP(=O)(O)O)c(=O)[nH]1` (centres undefined), the EC50 is over 300 µM in data set [1]; over 100000 nM in data set [2]; 100 µM in data set [4]; 191 µM in data set [6]; over 300 µM in [22]; over 100 µM in data set [12]. Further, the EC50 in [13] was over 300 µM. For the same compound, the cytotoxic concentration (CC50) in data set [5] is over 300 µM.

As to `Nc1nc(O)c2ncn(/C=C3/CC34COP(=O)(O)OC4)c2n1` (centres undefined), the concentration giving a half-maximal response (EC50) in data set [1] is 242 µM; in data set [23] it was over 20 µM; in data set [6] it was over 301 µM; in [8], 7200 nM; in data set [13], over 301 µM. Also, the CC50 in data set [18] was over 301 µM; in data set [24], over 100 µM; in [19], over 301 µM; in data set [20], over 100 µM; in data set [25] it was 150 µM; in data set [21] it was over 100 µM.

Take `Nc1nc2c(ncn2COCCO)c(=O)[nH]1` [ACYCLOVIR]: the 50% effective concentration (EC50) came out at 1.2 µM in [1], 0.3 µM in data set [4], 4.4 µM in data set [26] and 1.3 µM in [13]. The compound also returned a CC50 in data set [5] of over 300 µM.

For `Nc1nc2c(ncn2/C=C2/CC2(CO)CCP(=O)(O)O)c(=O)[nH]1` (centres undefined), the concentration for a half-maximal effect (EC50) was 76.5 µM in data set [1]; 2200 nM in [2]; 2.7 µM in [3]; 15 µM in data set [17]; 130 nM in data set [8]; 3000 nM in data set [9]. The EC50 in data set [13] was determined as 59.4 µM; in data set [14], 3.5 µM; in [15] it was 3.2 µM. In addition, the CC50 in data set [7] (Akata cells) and in data set [20] was over 100 µM each time.
